HUVEC inhibit: inhibitors of HUVEC proliferation, primary screen, cell-based, 384-well; CellTiter-Glo luminescence, 72 h; stronger effect = lower value; viability, % at 10 µM (by protocol); actives 1.1% (n = 86,000); AID 648, 2007;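 active = viability at or below 30%; inactive = viability above 30%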;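 note: 100% = median luminescence of DMSO-only cell control wells on each plate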
H69AR inhibit: proliferation blockers of H69AR lung cancer cells, primary screen, cell-based, human, 86K library. H69AR lung tumor viability, ATP luminescence, 72 h; stronger effect = lower value. viability, % at 10 µM. actives 6% (n = 85,000);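 active = viability at or below 40%; inactive = viability above 40%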;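 note: multidrug resistant small cell line overexpressing MRP-1 efflux transporter; 100% = mean luminescence of untreated control wells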
Fibroblast inh: antiproliferative effect on LL 47 fibroblasts – human, LL 47 cells, CellTiter-Glo luminescence, primary screen; LL 47 human lung fibroblast viability, ATP luminescence; stronger effect = lower value; viability, % at 10 µM; actives 1.1% (n = 85,000);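 active = viability at or below 50% in the single dose screen; inactive = viability above 50%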;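 note: compound exposure lasted 72 h before the ATP readout; 100% = median luminescence of untreated cell-only wells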
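Test system: LL 47 human lung fibroblasts / Incubation: 72 h compound exposure at 37 °C after overnight plating / Technique: luminescent ATP detection, CellTiter-Glo / Compound dosing: 0.1% DMSO in all compound wells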
tolC growth inh: growth inhibitors of E. coli tolC mutant, primary screen, strain BW25113 ΔtolC::kan, 384-well | OD615 | growth inhibition, % at 10 µM (by protocol) | actives 2.2% (n = 65,000);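 active = growth inhibition at or above a cutoff equal to the mean over every tested compound plus 3 SD, cut at about 60% in these data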;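 note: growth measured after 20 h incubation at 37 °C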
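Test system: tolC-deleted E. coli BW25113; medium: LB with kanamycin 50 µg/mL; compound: single-point testing at 10 µM; incubation: 20 h compound exposure of bacteria at 37 °C; signal: OD at 615 nm; evaluation: growth inhibition in percent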
Jurkat tox 60K: cytotoxicity toward Jurkat T cells, primary screen, cytotoxicity control, cell-based, Jurkat E6.1, 60K MLSMR library. inhibition, % at 4 µM. actives 1.2% (n = 56,000). Jurkat E6.1 viability, ATP luminescence, 48 h;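 active = inhibition above the mean inhibition of all tested compounds plus 3 SD, cut at about 28% in these data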
E coli WT exp: growth inhibitors of wild-type E. coli, primary screen, strain BW25113, expanded library, OD600. actives 0.15% (n = 98,000). OD600 absorbance. AID 710, 2007. growth inhibition, % at 100 µM;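 active = growth inhibition above about 50% at one test dose, limit read from the data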;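 note: growth measured after 20 h incubation at 37 °C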
An asterisk follows results filed as active; · = no result given. Sampled rows, rich in hits. Any-hit rate of the full collection: about 6.4%.

SMILES	HUVEC inhibit	H69AR inhibit	Fibroblast inh	tolC growth inh	Jurkat tox 60K	E coli WT exp
CCN(CC)CCNC(=O)c1c(O)c2cc(OC)c(OC)cc2[nH]c1=O	84	87	94	-3	7	-5
O=C1c2cccc3c([N+](=O)[O-])ccc(c23)C(=O)N1c1nccs1	2.0*	0.8*	23*	·	·	0
COc1cc(NS(=O)(=O)c2ccc(C)cc2)c2ncccc2c1	19	4.0*	9.1*	26	79*	-5
Cc1ccc2c(c1)NC(=O)C(CC(=O)NCCCN1CCN(c3cc(Cl)ccc3C)CC1)O2 (configuration not stated)	2.9*	49	67	71*	8	12
COc1ccc(C2(NC(C)=O)CCN(C(=O)c3cccs3)CC2)cc1	97	90	98	·	·	·
Cc1ccc(OCc2nnc(SCC(=O)Nc3cccc4ccccc34)n2-c2ccccc2)cc1	79	18*	4.2*	·	·	·
COc1ccc(Oc2c(-c3ccc(O)cc3O)n[nH]c2C)cc1	105	96	89	54	-14	17
CC(=O)/C=C/c1ccc2ccccc2n1	30*	0.8*	7.4*	·	·	31
COc1ccc(C(c2sc3ncnn3c2O)N2CCN(c3ccccc3F)CC2)cc1OC (configuration not stated)	37	90	93	18	-2	1
C=CCn1c(SCC(=O)NC(=O)NCc2ccco2)nc2sc(C)c(C)c2c1=O	57	11*	52	-10	0	-4
COc1ccc(C(=O)/C=C(\C)Nc2ccc(NC(C)=O)cc2)cc1	·	·	·	·	·	5
CCCOc1ccc(/C(O)=C2/C(=O)C(=O)N(CCN(CC)CC)C2c2ccncc2)cc1 (configuration not stated)	96	97	102	-18	-3	·
O=C(CCl)Nc1cccc(-c2cnc3ccccc3n2)c1	4.1*	1.5*	2.7*	·	·	-4
COc1cc2cc(CN(Cc3ccc4c(c3)OCO4)C(=O)c3ccco3)c(=O)[nH]c2cc1OC	87	52	100	·	·	·
O=c1cc(CN2CCN(C/C=C/c3ccccc3)CC2)c2cc(O)ccc2o1	75	39*	98	25	16	5
COc1cc(C(c2nnnn2C(C)(C)C)N2CCN(c3nc4ccccc4s3)CC2)ccc1O (configuration not stated)	96	9.0*	84	3	-2	0
CCn1c2ccccc2c2nc3ccccc3nc21	103	85	90	35	2	0
CCCN(CCC)S(=O)(=O)c1ccc(C(=O)Nc2nnc(CSC)o2)cc1	61	32*	84	99*	21	6
COc1cc([N+](=O)[O-])ccc1N/C=C/C(=O)c1cccs1	29*	42	79	·	·	-13
COC(=O)c1ccccc1NC1=C/C(=N\S(=O)(=O)c2cccs2)c2ccccc2C1=O	4.0*	23*	5.7*	·	·	-12
CCCCOC(=O)CSc1nc(N)c(C#N)c(-c2ccc(OCC)cc2)c1C#N	72	68	86	-9	-4	-3
O=C(O)[C@H](CO)Nc1ncnc2sc3c(c12)CCC3	100	85	100	·	·	5
Cc1cc2cc(C)c3nnc(SCC(=O)NCc4ccco4)n3c2cc1C	75	70	106	10	-17	2
CN1CCN(CCCN2c3ccccc3Sc3ccc(Cl)cc32)CC1	95	71	94	-14	·	·
CCOc1ccc(N2CC(C(=O)OC)CC2=O)cc1 (configuration not stated)	102	107	105	-18	-1	31
SMILES	HUVEC inhibit	H69AR inhibit	Fibroblast inh	tolC growth inh	Jurkat tox 60K	E coli WT exp
CCn1c(C(=O)N2CCC(C(=O)NCCCSC3CCCCC3)CC2)cc2sccc21	65	61	88	84*	4	-27
COc1ccc(/C=N/Nc2snc(SC)c2C#N)cc1OC	64	48	83	·	·	-8
Cc1cc(C)c2cc(CN(CC3CCCO3)S(=O)(=O)c3ccc4c(c3)OCCO4)c(=O)[nH]c2c1 (configuration not stated)	74	62	102	67*	1	-4
CC(CS(=O)(=O)c1ccc2ccccc2c1)N1CCN(C2CCCCC2)CC1 (configuration not stated)	87	82	95	·	·	·
Cc1cc(NC(=O)c2cccc(S(=O)(=O)N(C)C)c2)n(-c2ccccn2)n1	79	26*	96	·	·	-3
CC(C)OC(=O)CSc1nnc(-c2ccccc2)n1N	104	103	97	·	·	10
c1csc(CN2CCOCC2)c1	95	95	107	·	·	-1
COc1ccc(OC)c(S(=O)(=O)Nc2ccc(O)c(Sc3ncn[nH]3)c2)c1	·	·	·	0	14	-1
O=C(O)CC(c1cccc2ccccc12)n1cccc1 (configuration not stated)	97	81	98	·	·	-4
COc1ccc(NC(=O)CSc2nnc(-c3cccs3)n2-c2ccccc2)cc1	21*	46	39*	-2	-2	-7
CCOC(=O)N1CCc2c(sc3c2C(=O)NC(c2ccc(-c4ccc(Cl)cc4)o2)N3)C1 (configuration not stated)	89	30*	53	3	0	·
Cc1noc(/C=C/c2ccco2)c1S(=O)(=O)N1CCC(C(=O)NC(C)c2ccccc2)CC1 (configuration not stated)	86	13*	95	·	·	-7
Cc1nn(Cc2c(Cl)cccc2Cl)c(C)c1NC(=O)c1cc(C(C)C)on1	72	7.7*	35*	16	45*	3
COc1ccc(-n2c(Cn3c(=O)sc4ccccc43)nnc2SCC(=O)N2CCCC2)cc1	102	81	93	2	2	5
CCOc1ccc(NS(=O)(=O)c2ccc3[nH]cc(C(=O)NC(C)CC)c(=O)c3c2)cc1 (configuration not stated)	86	98	94	100*	4	-1
O=C(c1cc(C2CC2)nc2ccc(Br)cc12)N1N=C(C(F)F)CC1(O)C(F)F (configuration not stated)	29*	17*	54	·	·	·
CCOc1ccc(-n2c(N)c(C(=O)NCc3ccco3)c3nc4ccccc4nc32)cc1	86	11*	104	·	·	-9
CCCN(CCC)S(=O)(=O)c1ccc(C(=O)Nc2nnc(-c3cc(OC)cc(OC)c3)o2)cc1	31	16*	51	98*	6	-6
C=CCn1c(SCC(=O)Nc2ccc3c(c2)OCO3)nnc1-c1ccccc1	99	101	105	11	-2	0

Compound activity as filed in PubChem.
